Measured values as given in ChEMBL document CHEMBL1143989, “New anti-viral drugs for the treatment of the common cold” (Bioorg Med Chem, 2008).
Converted amounts (≈) assume the structure as drawn. The source made the active and inactive calls. The rule behind the calls is not given here.

What was measured:
[1] = target: T1, Human rhinovirus A protease (Human rhinovirus sp.) (UniProt Q4U254); assay: Inhibition of HRV14 3C protease in presence of dithiothreitol; settings: rhinovirus B14
T1 sequence (whole entry): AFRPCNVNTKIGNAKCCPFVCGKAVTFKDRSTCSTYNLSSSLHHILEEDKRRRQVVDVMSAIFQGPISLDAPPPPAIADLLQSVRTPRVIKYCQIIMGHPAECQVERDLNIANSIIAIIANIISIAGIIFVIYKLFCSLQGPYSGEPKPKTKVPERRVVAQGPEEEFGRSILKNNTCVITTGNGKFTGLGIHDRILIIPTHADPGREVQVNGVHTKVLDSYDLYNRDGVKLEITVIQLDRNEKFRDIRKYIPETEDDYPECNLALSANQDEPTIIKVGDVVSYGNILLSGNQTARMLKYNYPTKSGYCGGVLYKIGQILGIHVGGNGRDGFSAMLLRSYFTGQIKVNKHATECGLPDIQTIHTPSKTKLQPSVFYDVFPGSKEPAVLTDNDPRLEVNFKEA

[2] = target: T1, Human rhinovirus A protease (Human rhinovirus sp.); assay: Inhibition of HRV14 3C protease at 10 uM; settings: rhinovirus B14
In short: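 Recombinant HRV14 3C protease at 0.7 uM with EALFQ-pNA chromogenic substrate, compound at 10 µM final, 1% DMSO final. Buffer: 25 mM Hepes pH 7.5, 150 mM NaCl, 0.12 mM DTT, 1 mM EDTA. Started by adding enzyme; A405 read at 0 and 60 min at 30 °C. Percent inhibition vs uninhibited control; duplicates, mean ± SD.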

[3] = target: T1, Human rhinovirus A protease (Human rhinovirus sp.); assay: Inhibition of HRV14 3C protease at 1 uM; settings: rhinovirus B14
[4] = target: T1, Human rhinovirus A protease (Human rhinovirus sp.); assay: Inhibition of HRV14 3C protease at 0.1 uM; settings: rhinovirus B14
[5] = Cytotoxicity against human HeLa cells after 5 days; format: cell-based; settings: read-out: Maximal non-toxic dose 50
In short: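 HeLa (Ohio strain) cells plated at about 10^4 cells per ml in 24-well plates, kept at 33 °C in 3% CO2 in DMEM with 1% non-essential amino acids and 10% FCS. Exposed to decreasing compound concentrations for 5 days; viability read by neutral red uptake. MNTD50 (dose inhibiting less than 50% replication vs control) obtained by regression; triplicate.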

rhinovirus B14 = assay: Antiviral activity against HRV14; format: functional, organism-based; settings: Rhinovirus B; read-out: ID50 (the source's name)
In short: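 HeLa (Ohio) monolayers at 33 °C, 3% CO2, in DMEM with 1% non-essential amino acids and 10% FCS. Infected with HRV-14 at MOI 0.1, then decreasing compound amounts added. After 24 h, freeze-thaw; supernatant titrated under 2% nutrient agar and plaques counted after neutral red staining. ID50 derived from plaque counts.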

[6] = Inhibition of HRV 3C protease; set-up: species or system Human rhinovirus sp.
[7] = target: T1, Human rhinovirus A protease (Human rhinovirus sp.); assay: Inhibition of HRV14 3C protease at 1 mM; settings: rhinovirus B14
Human alphaherpesvirus 2 = assay: Antiviral activity against HSV2; format: functional, organism-based
Influenza A virus = assay: Antiviral activity against WSN influenza A virus; format: functional, organism-based
In short: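 Cell-based antiviral test in the VERO/MDCK cell set, run on 24-well plates by analogy with the HeLa/rhinovirus method. Activity was scored after 48 h of incubation at 37 °C under 5% CO2.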

[8] = target: T1, Human rhinovirus A protease (Human rhinovirus sp.); assay: Inhibition of HRV14 3C protease at 0.16 to 100 uM; settings: rhinovirus B14
In short: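 Colorimetric HRV14 3C protease assay: 0.7 uM enzyme, EALFQ-pNA substrate, Hepes pH 7.5 buffer with 0.12 mM DTT and 1 mM EDTA. Compound tested across 0.16 to 100 µM; p-nitroaniline release read at 405 nm after 60 min at 30 °C.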

Compound | Activity [1] | inhibition [2] | inhibition [3] | inhibition [4] | other results
NC(=O)c1cc(C(=O)CBr)cc(C(=O)Nc2ccc3ccccc3c2)c1 | inactive | 80% | 19% | 5% | 
NC(=O)c1cc(Cc2ccc3ccccc3c2)cc(C(=O)C(Br)Br)c1 |  | > 70% |  |  | 
CCOC(=O)/C=C/[C@H](C[C@@H]1CCNC1=O)NC(=O)[C@@H](CC(=O)[C@@H](NC(=O)c1cc(C)on1)C(C)C)Cc1ccc(F)cc1 | inactive |  |  |  | 
NC(=O)c1cc(Cc2ccc3ccccc3c2)cc(C(=O)CCl)c1 | inactive | 81% | 61% | 25% | MNTC at 120 h [5]: 0.75 µg/mL; IC50 (rhinovirus B14): > 0.75 µg/mL
NC(=O)c1cccc(C(=O)C(Cl)Cl)c1 |  | > 50% |  |  | 
NC(=O)CCN(NC(=O)[C@H](Cc1ccccc1)NC(=O)OCc1ccccc1)C(=O)CBr |  |  |  |  | IC50 [6]: 48 nM
NC(=O)c1cc(Cc2ccc3ccccc3c2)cc(C(=O)CBr)c1 | inactive | 83% | 39% | 12% | 
CC(=O)N[C@@H](CC(C)C)C(=O)N[C@@H](CC(C)C)C(=O)N[C@H](C=O)CCCNC(=N)N |  |  |  |  | inhibition [7]: 57%
NC(=O)c1cccc(C(=O)CBr)c1 | inactive | 85% | 23% | 4% | MNTC at 120 h [5]: > 100 µg/mL; IC50 (rhinovirus B14): 25 µg/mL (≈ 103 µM); Activity (Human alphaherpesvirus 2): Active; Activity (Influenza A virus): Active
NC(=O)c1cc(Cc2ccccc2)cc(C(=O)CCl)c1 | inactive | 91% | 79% | 14% | MNTC at 120 h [5]: 0.75 µg/mL; IC50 (rhinovirus B14): > 0.75 µg/mL
NC(=O)c1cc(Cc2ccccc2)cc(C(=O)CBr)c1 | inactive | 68% | 30% | 0% | 
NC(=O)c1cccc(C(=O)C(F)(F)F)c1 |  |  |  |  | Activity [8]: inactive
NC(=O)c1cc(C(=O)CBr)cc(C(=O)Nc2ccccc2)c1 | inactive | 86% | 27% | 8% | 
O=C(CBr)c1ccc2c(c1)C(=O)NC2 | inactive | 70% | 25% | 0% | 
CCOC(=O)CCn1c(=O)c2ccccc2n(CC(=O)c2ccccc2)c1=O |  |  |  |  | IC50 [6]: 55400 nM
CCOC(=O)/C=C/[C@H](CCC(N)=O)CC(=O)[C@H](Cc1ccccc1)NC(=O)[C@H](CC(C)C)NC(=O)OCc1ccccc1 |  |  |  |  | IC50 [6]: 540 nM
NC(=O)c1cc(Cc2ccccc2)cc(C(=O)C(Br)Br)c1 | inactive | 75% | 27% | 14% | 
NC(=O)c1cccc(C(=O)CCl)c1 |  | > 50% |  |  | MNTC at 120 h [5]: 3.12 µg/mL
NC(=O)c1cccc(C(=O)C(Br)Br)c1 |  | > 50% |  |  | 
